{"source": "paper PMC9530961", "about": "(Molecular Therapy. Nucleic Acids, 2022)", "key": {"[1]": {"test_system": "CSNK2A1 mRNA", "test": "qPCR gene silencing in OVCAR3 cells", "format": "cell-based", "conditions": "48 h, 10% FBS", "outline": "(§1)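 Cells were seeded at 50,000/well and treated with peptide complexes of CSNK2A1-targeting or non-targeting siRNA at increasing N:P ratios in McCoy's 5A/DMEM with 10% FBS. Medium was replaced after a PBS wash at 24 h, for 48 h total. CSNK2A1 mRNA was quantified by TaqMan qRT-PCR with 18S as reference.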"}, "[2]": {"target": "T1, RNase A (Bos taurus, UniProt P61823)", "T1 sequence (P61823 27-150)": "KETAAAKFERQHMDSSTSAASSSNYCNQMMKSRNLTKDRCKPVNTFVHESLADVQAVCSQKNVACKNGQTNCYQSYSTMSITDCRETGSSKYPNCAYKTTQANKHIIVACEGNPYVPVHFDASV", "test": "Protection of siRNA from RNase A degradation, agarose gel electrophoresis", "format": "in vitro ADME", "conditions": "complexes with siNT, 5 μg/mL RNase A, 37°C, 1 h, 6% SDS", "outline": "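Non-targeting siRNA (10 μM solution) was mixed with each peptide (10 μM solution in RNase-free water) at several N:P ratios and held 20 min at room temperature. Complexes or free siRNA were left untreated or exposed to 5 μg/mL RNase A at 37°C for 1 h, then dissociated with 6% SDS. Samples were run on 2% agarose at 100 V, ethidium bromide-stained and imaged for intact siRNA.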"}, "[3]": {"test_system": "MCF10a breast epithelial cells", "test": "Cell viability of healthy cells", "format": "cell-based", "conditions": "48 h"}, "[4]": {"test_system": "CSNK2A1 mRNA", "test": "qPCR gene silencing in CAOV3 cells", "format": "cell-based", "conditions": "CAOV3, 80:1 N:P ratio, 48 h", "outline": "as §1"}}, "data": [{"substance": "WEADIVADIVADIVAGGG-(d)RRRRRRRRR [DIVA3]", "values": [{"measurement": "CSNK2A1 mRNA silencing efficacy", "setting": "[1]; OVCAR3, siCSNK2A1 complex at 60:1 versus siNT complex", "result": 47, "unit": "%"}]}, {"substance": "WEADIVADIVHDIVADIVAGGG-(d)RRRRRRRRR [DIV3H]", "values": [{"measurement": "CSNK2A1 mRNA silencing efficacy", "setting": "[1]; OVCAR3, siCSNK2A1 complex at 80:1 versus siNT complex", "result": 72, "unit": "%"}]}, {"substance": "WEADIVADIVWDIVADIVAGGG-(d)RRRRRRRRR [DIV3W]", "values": [{"measurement": "siRNA degradation after incubation with RNase A", "setting": "[2]", "result": "Minimal degradation"}, {"measurement": "cytotoxic effects on healthy cells", "setting": "[3]", "result": "no cytotoxic effects were observed"}, {"measurement": "CSNK2A1 mRNA knockdown, maximum", "setting": "[4]", "result": 80, "unit": "%"}]}]}
